Measurements pooled from the literature.
Protocols differ between the studies behind these lines.
ABL1 Q252H phosphorylated: Tyrosine-protein kinase ABL1, phosphorylated (ABL1, Homo sapiens, UniProt P00519, Q252H)
ABL1 H396P non-phosphorylated: Tyrosine-protein kinase ABL1, non-phosphorylated (ABL1, Homo sapiens, UniProt P00519, H396P)
ABL1 F317L non-phosphorylated: Tyrosine-protein kinase ABL1, non-phosphorylated (ABL1, Homo sapiens, UniProt P00519, F317L)
ABL1 M351T phosphorylated: Tyrosine-protein kinase ABL1, phosphorylated (ABL1, Homo sapiens, UniProt P00519, M351T)

| SMILES | target | effect on | method | tested at | remaining binding [%] |
| --- | --- | --- | --- | --- | --- |
| c1cncc(-c2cccc(Nc3nccc(NC4CCCCC4)n3)c2)c1 | Tyrosine-protein kinase ABL1, phosphorylated (ABL1, Homo sapiens, UniProt P00519, H396P) | binding | competition with immobilised ligand | 10 µM | 29 |
| C[C@H](c1cccc(C#N)c1)n1cc(Cl)cc(C(N)=O)c1=N | ABL1 Q252H phosphorylated | cell-free assay | competition with immobilised ligand | 1 µM | 84 |
| CN(CCCC(F)(F)F)c1nccc(-c2cnn3ncccc23)n1 | Tyrosine-protein kinase ABL1, phosphorylated (ABL1, Homo sapiens, UniProt P00519) | binding | – | 1 µM | 100 |
| CNC(=O)[C@@H]1CC[C@@H](n2c(-c3ccc4cnccc4c3)nc3ccc(C(=O)NCc4cccc(C(N)=O)c4)cc32)C1 | ABL1 H396P non-phosphorylated | binding | competition with immobilised ligand | 1 µM | 86 |
| CC1CCCN1c1nccc(-c2cnn3ncccc23)n1 (stereo not drawn) | Tyrosine-protein kinase ABL1 (ABL1, Homo sapiens, UniProt P00519, Y253F) | binding | – | 1 µM | 96 |
| CCN1CCN(Cc2ccc(C(=O)Nc3ccc(C)c(Oc4ccc5c(c4)CC(=O)N5)c3)cc2C(F)(F)F)CC1 | Tyrosine-protein kinase ABL1, non-phosphorylated (ABL1, Homo sapiens, UniProt P00519) | binding | competition with immobilised ligand | 1 µM | 2.1 |
| O=C(NS(=O)(=O)c1ccc(NCC2CCOCC2)c([N+](=O)[O-])c1)c1ccc(N2CCN(Cc3ccc(C(F)(F)F)cc3-c3ccc(Cl)cc3)CC2)cc1Oc1cnc2[nH]ccc2c1 | Tyrosine-protein kinase ABL1, phosphorylated (ABL1, Homo sapiens, UniProt P00519, F317I) | binding | – | 1 µM | 100 |
| O=C(NCCCN1CCOCC1)c1ccc(Nc2nccc(-c3cc4ccccc4s3)n2)cc1 | Tyrosine-protein kinase ABL1, non-phosphorylated (ABL1, Homo sapiens, UniProt P00519, F317I) | binding | competition with immobilised ligand | 1 µM | 100 |
| C=CC(=O)N1CCC(C(=O)NCC(=O)N2CCN(c3nc(-c4cnc(N)nc4C(F)F)nc(N4CCOCC4)n3)CC2)CC1 | ABL1 F317L non-phosphorylated | binding | competition with immobilised ligand | 1 µM | 90 |
| Nc1cnc(N2CCc3cc(S(=O)(=O)Nc4c(F)cc(Cl)cc4F)cc(N4CCCC4=O)c32)nc1 | ABL1 Q252H phosphorylated | cell-free assay | competition with immobilised ligand | 1 µM | 98 |
| N[C@H]1CCN(c2nccc(-c3cnn4ncccc34)n2)C1 | Tyrosine-protein kinase ABL1 (ABL1, Homo sapiens, UniProt P00519, F317L) | binding | – | 1 µM | 100 |
| O=C(NCCCN1CCOCC1)c1ccc(Nc2ncc(Cl)c(-c3ccc(Cl)s3)n2)cc1 | ABL1 Q252H phosphorylated | binding | competition with immobilised ligand | 1 µM | 29 |
| Cc1nccc(COC(=O)N2C[C@@H]3[C@@H](CNC(=O)c4ccc5[nH]nnc5c4)[C@@H]3C2)n1 | ABL1 M351T phosphorylated | cell-free assay | competition with immobilised ligand | 1 µM | 95 |
| COc1ncc2cc3ccccc3nc2c1C#N | Tyrosine-protein kinase ABL1, non-phosphorylated (ABL1, Homo sapiens, UniProt P00519, T315I) | cell-free assay | competition with immobilised ligand | 5 µM | 100 |
| C[C@@H](c1ccc(-n2cnc3c(N)ncnc32)cc1)N1CCc2nn(C)c(Cc3ccccc3)c2C1=O | ABL1 F317L non-phosphorylated | binding | competition with immobilised ligand | 0.1 µM | 16 |
| N#CC1(c2ccccn2)CCN(Cc2cc(C(=O)N3CCCC3)c(=O)n3ccccc23)CC1 | ABL1 M351T phosphorylated | cell-free assay | competition with immobilised ligand | 1 µM | 100 |
| O=C(c1ccc(Nc2ncc(Cl)c(-c3ccc(Cl)s3)n2)cc1)N1CCC(N2CCCC2)CC1 | ABL1 Q252H phosphorylated | binding | competition with immobilised ligand | 1 µM | 4.2 |
| c1cnn2ncc(-c3ccnc(N4CCC45COC5)n3)c2c1 | Tyrosine-protein kinase ABL1 (ABL1, Homo sapiens, UniProt P00519, T315I) | binding | – | 1 µM | 64 |
| O=C(c1ccc(Nc2ncc(Cl)c(-c3cc4ccccc4s3)n2)cc1)N1CCC(N2CCCC2)CC1 | ABL1 Q252H phosphorylated | binding | competition with immobilised ligand | 1 µM | 12 |
| O=S(=O)(NC1CCC(c2cc(F)ccc2F)(S(=O)(=O)c2ccc(Cl)cc2)CC1)C(F)(F)F (stereo not drawn) | ABL1 H396P non-phosphorylated | cell-free assay | competition with immobilised ligand | 1 µM | 100 |
| O=C(NCC1CCOCC1)c1n[nH]cc1NC(=O)c1c(F)cccc1F | Tyrosine-protein kinase ABL1, non-phosphorylated (ABL1, Homo sapiens, UniProt P00519, Q252H) | binding | competition with immobilised ligand | 1 µM | 82 |
